The text below walks through data of ChEMBL document CHEMBL1141088, “A new pyridazine series of GABAA alpha5 ligands” (J Med Chem, 2005).

Assay [1] has as its target T1, GABA-A receptor; alpha-5/beta-3/gamma-2 (Homo sapiens, UniProt P18507+P28472+P31644).
T1 sequence (P18507 whole entry): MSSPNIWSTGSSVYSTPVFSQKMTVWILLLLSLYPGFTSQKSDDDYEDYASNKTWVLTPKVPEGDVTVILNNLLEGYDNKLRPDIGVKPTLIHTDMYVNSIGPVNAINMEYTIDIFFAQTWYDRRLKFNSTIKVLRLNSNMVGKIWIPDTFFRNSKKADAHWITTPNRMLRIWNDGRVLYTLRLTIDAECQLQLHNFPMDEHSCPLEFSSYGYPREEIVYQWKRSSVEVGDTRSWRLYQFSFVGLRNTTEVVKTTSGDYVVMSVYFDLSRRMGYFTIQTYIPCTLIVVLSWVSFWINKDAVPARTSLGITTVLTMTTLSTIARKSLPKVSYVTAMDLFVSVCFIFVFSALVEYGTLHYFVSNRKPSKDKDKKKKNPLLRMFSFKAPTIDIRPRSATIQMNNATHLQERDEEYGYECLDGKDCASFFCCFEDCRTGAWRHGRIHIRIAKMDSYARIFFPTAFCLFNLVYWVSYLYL
T1 sequence (P28472 whole entry): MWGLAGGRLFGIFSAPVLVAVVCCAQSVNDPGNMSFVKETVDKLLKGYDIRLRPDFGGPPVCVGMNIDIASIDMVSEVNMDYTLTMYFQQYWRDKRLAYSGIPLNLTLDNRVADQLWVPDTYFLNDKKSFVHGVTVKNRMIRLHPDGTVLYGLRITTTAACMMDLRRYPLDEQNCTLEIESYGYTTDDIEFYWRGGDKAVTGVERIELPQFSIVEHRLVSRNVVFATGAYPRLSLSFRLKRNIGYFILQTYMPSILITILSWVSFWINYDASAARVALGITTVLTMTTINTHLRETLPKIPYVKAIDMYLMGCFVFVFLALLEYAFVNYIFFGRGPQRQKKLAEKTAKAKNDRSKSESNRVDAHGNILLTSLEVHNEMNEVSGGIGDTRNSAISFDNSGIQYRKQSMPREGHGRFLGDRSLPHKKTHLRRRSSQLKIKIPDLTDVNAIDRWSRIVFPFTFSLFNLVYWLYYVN
T1 sequence (P31644 whole entry): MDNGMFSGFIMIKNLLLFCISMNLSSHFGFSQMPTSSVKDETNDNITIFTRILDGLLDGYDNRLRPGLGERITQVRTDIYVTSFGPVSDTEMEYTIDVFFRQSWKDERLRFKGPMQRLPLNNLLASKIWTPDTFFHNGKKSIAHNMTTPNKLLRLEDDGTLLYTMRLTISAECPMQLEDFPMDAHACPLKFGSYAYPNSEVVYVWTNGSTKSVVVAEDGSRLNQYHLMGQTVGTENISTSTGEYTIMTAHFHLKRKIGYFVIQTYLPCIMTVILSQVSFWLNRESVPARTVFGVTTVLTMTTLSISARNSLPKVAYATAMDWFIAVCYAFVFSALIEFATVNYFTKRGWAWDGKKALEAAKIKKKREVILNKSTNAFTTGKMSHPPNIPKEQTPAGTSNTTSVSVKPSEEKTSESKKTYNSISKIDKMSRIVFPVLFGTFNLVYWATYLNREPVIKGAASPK
Nature of the assay: Displacement of [3H]-Ro- 15-1788 binding from human recombinant Gamma-aminobutyric acid A receptor alpha-5-beta-3-gamma-2 expressed in mouse fibroblast L(tk-) cells (30 min at 24 degrees C, pH 7.4). The assay is classed as cell-based. Put shortly:
(§1)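 Membranes from L(tk-) cells stably expressing human α1, α3 or α5 β3γ2 in 50 mM Tris pH 7.4. [3H]Ro15-1788 at 1.8 nM final, 30 min at 24 °C. Nonspecific binding set with 10 µM flunitrazepam, total binding in 0.1% DMSO. Filtration, scintillation counting. Ki is mean ± SEM of ≥3 independent determinations.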
For orientation: Displacement assays read how much labelled ligand stays bound in the presence of the test substance.

In assay [2] the target is T2, GABA-A receptor; alpha-1/beta-3/gamma-2 (Homo sapiens, UniProt P14867+P18507+P28472).
T2 sequence (P14867 whole entry): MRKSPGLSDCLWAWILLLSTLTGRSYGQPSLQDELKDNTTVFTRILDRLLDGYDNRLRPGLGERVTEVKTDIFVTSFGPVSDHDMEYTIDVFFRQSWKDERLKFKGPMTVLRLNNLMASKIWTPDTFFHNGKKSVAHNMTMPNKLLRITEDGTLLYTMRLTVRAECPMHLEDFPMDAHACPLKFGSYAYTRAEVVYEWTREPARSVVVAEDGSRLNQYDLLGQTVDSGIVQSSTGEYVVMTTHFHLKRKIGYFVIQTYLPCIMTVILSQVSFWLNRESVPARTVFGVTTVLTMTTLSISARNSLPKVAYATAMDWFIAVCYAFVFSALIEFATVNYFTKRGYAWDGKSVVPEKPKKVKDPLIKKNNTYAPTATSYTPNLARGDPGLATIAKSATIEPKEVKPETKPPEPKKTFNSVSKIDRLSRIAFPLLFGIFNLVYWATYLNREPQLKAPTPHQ
T2 sequence (P18507 whole entry): T1 sequence (P18507 whole entry)
T2 sequence (P28472 whole entry): T1 sequence (P28472 whole entry)
As to the kind of experiment: Displacement of [3H]-Ro- 15-1788 binding from human recombinant Gamma-aminobutyric acid A receptor alpha-1-beta-3-gamma-2 expressed in mouse fibroblast L(tk-) cells (30 min at 24 degrees C, pH 7.4). The assay is classed as cell-based. The essentials:
as §1

For assay [3], the target named is GABA-A receptor; alpha-3/beta-3/gamma-2 (Homo sapiens) (UniProt P18507+P28472+P34903). Nature of the assay: Efficacy at GABAA alpha-3-beta-3-gamma-2 receptor expressed in mouse fibroblast L(tk-) cells measured at 300 nM derived from at least three plates/day screened over a minimum of 2 days. The assay is classed as functional, cell-based. The essentials:
(§2)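 FRET membrane-potential (VIPR) assay in L(tk-) cells with receptor expression induced 24 h by 1 µM dexamethasone. Dye-loaded 30 min in low-Cl- HEPES buffer pH 7.4: 4 µM CC2-DMPE, 1 µM DiSBAC2(3), 0.5 mM tartrazine. Basal read 8 s, compound at 300 nM, half-maximal GABA 22 s later, 1 Hz reads. Background-subtracted 460/580 nm ratio, normalized to DMCM as -100%.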

Assay [4] has as its target T3, GABA-A receptor; alpha-3/beta-3/gamma-2 (Homo sapiens, UniProt P18507+P28472+P34903).
T3 sequence (P18507 whole entry): T1 sequence (P18507 whole entry)
T3 sequence (P28472 whole entry): T1 sequence (P28472 whole entry)
T3 sequence (P34903 whole entry): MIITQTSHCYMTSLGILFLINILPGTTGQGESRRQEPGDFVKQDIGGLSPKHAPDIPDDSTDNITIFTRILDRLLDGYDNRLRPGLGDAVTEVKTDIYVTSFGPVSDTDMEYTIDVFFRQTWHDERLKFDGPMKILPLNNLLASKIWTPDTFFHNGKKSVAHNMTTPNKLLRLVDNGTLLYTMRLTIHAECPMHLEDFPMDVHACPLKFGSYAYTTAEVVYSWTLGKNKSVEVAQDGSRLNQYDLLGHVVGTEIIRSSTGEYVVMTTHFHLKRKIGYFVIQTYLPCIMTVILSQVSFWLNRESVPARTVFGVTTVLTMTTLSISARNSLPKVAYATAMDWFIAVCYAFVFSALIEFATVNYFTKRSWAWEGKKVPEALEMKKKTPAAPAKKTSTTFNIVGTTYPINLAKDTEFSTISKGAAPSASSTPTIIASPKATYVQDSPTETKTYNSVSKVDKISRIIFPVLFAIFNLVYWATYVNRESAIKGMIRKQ
As to the kind of experiment: Displacement of [3H]-Ro- 15-1788 binding from human recombinant Gamma-aminobutyric acid A receptor alpha-3-beta-3-gamma-2 expressed in mouse fibroblast L(tk-) cells (30 min at 24 degrees C, pH 7.4). The assay is classed as cell-based. Put shortly:
as §1

For assay [5], the target named is GABA-A receptor; alpha-5/beta-3/gamma-2 (Homo sapiens) (UniProt P18507+P28472+P31644). As to the kind of experiment: Efficacy at GABAA alpha-5-beta-3-gamma-2 receptor expressed in mouse fibroblast L(tk-) cells measured at 300 nM derived from at least three plates/day screened over a minimum of 2 days. The assay is classed as functional, cell-based. Put shortly: as §2

In general, Ki refers to a dissociation constant, usually derived from enzyme kinetics or from competition with a known ligand.

Where only a bound is given, the exact number is not on record here.

With `Cn1ncnc1COc1cccc(-c2cnnc(-c3ccccc3)c2)c1`, the inhibition constant Ki in assay [1] amounted to 8.8 nM; in assay [2], 8.5 nM; in assay [4], 10.4 nM. Further, the Efficacy was 43 in assay [3] and -5 in assay [5].

As to `CCOc1cc(-c2cccc(C#N)c2)cnn1`, the values for the Ki in assay [1] and in assay [4] were 36 nM and 72 nM, respectively. Besides, the results for the Efficacy in assay [3] and in assay [5] were 19 and -9, respectively.

`N#Cc1cccc(-c2cnnc(NCc3ccccc3)c2)c1`: the Ki in assay [1] amounted to 6.1 nM; in assay [4], 15 nM. The Efficacy in assay [3] worked out at 59; in assay [5] it was 17.

Take `N#Cc1ccccc1-c1cnnc(-c2ccccc2)c1`: the values for the Ki in assay [1] and in assay [4] were 323 nM and 440 nM, respectively.

For `CCNc1cc(-c2cccc(Br)c2)cnn1`, the Ki in assay [1] is 3.8 nM; in assay [2], 3.5 nM; in assay [4], 7.3 nM. Further, the Efficacy was 2 in assay [3] and -12 in assay [5].

Turning to `COC(=O)c1sccc1-c1cnnc(-c2ccccc2)c1`, the Ki in assay [1] worked out at 12 nM; in assay [2], 88 nM; in assay [4] it was 45 nM. For the same compound, the Efficacy in assay [3] was -44; in assay [5], -39.

Turning to `N#Cc1cccc(-c2cnnc(-c3ccc(F)cc3F)c2)c1`, the Ki in assay [1] was found to be 17 nM; in assay [4], 23 nM. Also, the Efficacy in assay [5] was -57.

Take `Brc1cccc(-c2cnnc(NCc3ccccc3)c2)c1`: the inhibitory constant (Ki) in assay [1] worked out at 19 nM; in assay [4], 51 nM. Further, the values for the Efficacy in assay [3] and in assay [5] were 66 and 14, respectively.

As to `CC(C)Nc1cc(-c2cccc(Br)c2)cnn1`, the Ki in assay [1] was 7.2 nM; in assay [2] it was 7.3 nM; in assay [4], 22 nM. For the same compound, the Efficacy was found to be 25 in assay [3] and 14 in assay [5].

Regarding `COc1cc(-c2cccc(Br)c2)cnn1`, the values for the Ki in assay [1] and in assay [4] were 54 nM and 205 nM, respectively. Further, the Efficacy in assay [3] was 42; in assay [5], -18.

As for `CC(C)Oc1cccc(-c2cnnc(-c3ccccc3)c2)c1`, the values for the Ki in assay [1], in assay [2] and in assay [4] were 8.4 nM, 12 nM and 27 nM, respectively. For the same compound, the Efficacy in assay [3] was 22; in assay [5], 18.

With `N#Cc1ccc(-c2cnnc(-c3ccccc3)c2)cc1`, the Ki is 56 nM in assay [1], 27 nM in assay [2] and 81 nM in assay [4]. Further, the values for the Efficacy in assay [3] and in assay [5] were 49 and 45, respectively.

Take `CN(C)c1cc(-c2cccc(Br)c2)cnn1`: the Ki in assay [1] was 51 nM; in assay [2] it was 55 nM; in assay [4], 120 nM. Further, the Efficacy was -49 in assay [3] and -62 in assay [5].

For `CNc1cc(-c2cccc(Br)c2)cnn1`, the Ki in assay [1] was 27 nM; in assay [2] it was 49 nM; in assay [4], 113 nM. Moreover, the Efficacy in assay [3] is 3; in assay [5] it was -26.

On to `N#Cc1cccc(-c2cnnc(-c3ccc(F)cc3)c2)c1`, for which the Ki in assay [1] came to 14 nM; in assay [4] it was 26 nM.

On to `N#Cc1cccc(-c2cnnc(-c3ccccc3F)c2)c1`, for which the results for the inhibition constant (Ki) in assay [1] and in assay [4] were 3.4 nM and 7.9 nM, respectively. For the same compound, the results for the Efficacy in assay [3] and in assay [5] were -17 and -31, respectively.

In the case of `COC(=O)c1cccc(-c2cnnc(-c3ccccc3)c2)c1`, the results for the Ki in assay [1] and in assay [4] were 11 nM and 29 nM, respectively. In addition, the Efficacy is -7 in assay [3] and -48 in assay [5].

On to `c1ccc(-c2cc(-c3ccnc(-c4ccncc4)n3)cnn2)cc1`, for which the Ki in assay [1] came out at 1.6 nM; in assay [2] it was 1.3 nM; in assay [4] it was 3.1 nM. Further, the results for the Efficacy in assay [3] and in assay [5] were -49 and -62, respectively.

For `CCOc1cc(-c2cccc(Br)c2)cnn1`, the figures for the Ki in assay [1], in assay [2] and in assay [4] were 5.7 nM, 8.6 nM and 19 nM, respectively. In addition, the Efficacy in assay [3] was 39; in assay [5] it was 4.

With `Brc1cccc(-c2cnnc(OCc3ccccc3)c2)c1`, the Ki in assay [1] is 63 nM; in assay [4], 302 nM. The Efficacy in assay [3] was found to be 32.

As for `N#Cc1cccc(-c2cnnc(-c3cccc(F)c3)c2)c1`, the values for the Ki in assay [1] and in assay [4] were 4 nM and 7.2 nM, respectively. In addition, the figures for the Efficacy in assay [3] and in assay [5] were 3.6 and 0, respectively.

For `N#Cc1cccc(-c2cc(-c3ccccc3)cnn2)c1`, the Ki in assay [1], in assay [2] and in assay [4] was > 666 nM throughout.

In the case of `c1ccc(-c2cc(-c3cccc(-n4cnnc4)c3)cnn2)cc1`, the inhibition constant (Ki) came to 12 nM in assay [1] and 41 nM in assay [4]. The Efficacy in assay [3] was 13; in assay [5], -31.

In the case of `CCNc1cc(-c2cccc(C#N)c2)cnn1`, the values for the Ki in assay [1] and in assay [4] were 33 nM and 79 nM, respectively. The values for the Efficacy in assay [3] and in assay [5] were 8 and -29, respectively.

With `N#Cc1cccc(-c2cnnc(OCc3ccccc3)c2)c1`, the Ki in assay [1] was found to be 17 nM; in assay [4] it was 60 nM. The compound further registered an Efficacy in assay [3] of 60.
